# According to paper PMC5033715 (International journal of toxicology, 2016):
# “And” between values parts separate entries of the source, which are not always exact repeats. Identical values can stand only once. “Also recorded” adds a separate entry of the source. Like-named read-outs stand apart in the source and are kept apart here. Marks after values point to notes of the source that are not given here.
# What was measured:
# LANCL2 = conditions: cited from earlier work
# [1] = test system: adult Sprague Dawley male rats; experiment: Single dose study; type: in vivo, rat
# Method in brief: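 Rats were fasted 12 h, then given one oral gavage of vehicle or 500 mg/kg as a 100 mg/mL suspension; n=10. The functional observational battery was scored at baseline (day −3 or −4), 4 h, and days 1, 7 and 14. Quantal and categorical endpoints were compared by Fisher's exact test. Continuous endpoints (body weight, grip strength and others) were analysed by mixed model with rat as random effect, giving least-squares means per time point.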
# [2] = test system: adult Sprague Dawley male rats; experiment: Single dose study; type: in vivo, rat; conditions: for tBILI, mean plasma: control 0.10; for ALT, mean plasma: control 39; for AST, mean plasma: control 69; for ALP, mean plasma: control 300
# Method in brief: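 After a 12 h fast, rats received vehicle or one 500 mg/kg oral gavage. Separate satellite rats (3 treated, 4 control per time point) were euthanized with intraperitoneal pentobarbital 200 mg/kg at 2, 4, 8 and 14 days. Blood was run through a haematology and chemistry panel including ALT, AST, bilirubin, glucose, BUN, creatinine, electrolytes, cholesterol and proteins; group means are reported.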
# [3] = test system: adult Sprague Dawley male rats; experiment: Single dose study; type: in vivo, rat; conditions: single oral 500 mg/kg; 2, 4, 8 or 14 days post-dosing
# Method in brief: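 Satellite rats given vehicle or a single 500 mg/kg oral dose were euthanized (pentobarbital 200 mg/kg ip) at 2, 4, 8 and 14 days. Brain, kidney, liver, adrenal, testes, stomach, intestines, duodenum, pancreas, heart, lungs, spleen, thymus and rib were sectioned at 5 μm and H&E stained, n=3. A board-certified veterinary pathologist examined them unblinded by light microscopy.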
# [4] = Pharmacokinetic experiment, single 80 mg/kg oral dose, plasma LC-MS/MS; type: in vivo, rat; conditions: for Geometric mean of plasma concentration (95% lower and upper confidence limits) / Plasma concentration, Median (minimum; maximum): n=3
# Method in brief: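 Adult male Sprague-Dawley rats with indwelling jugular catheters, caged singly and acclimated 5 days, were fasted 12 h and given 80 mg/kg by oral gavage. Catheter blood was drawn at 0.5–48 hr, at least 3 rats per time point. EDTA plasma was acetonitrile-extracted with reserpine internal standard and assayed by LC-MS/MS (C18, duplicates; LLOQ 0.2 ng/ml). Median concentrations gave kel, Vd, Cl and T½. Cmax and Tmax were read from the curve, and ka from a one-compartment fit.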
# [5] = Blood concentrations after single high dose; type: in vivo, rat
# [6] = test system: adult Sprague Dawley male rats; experiment: Repeated dose study; type: in vivo, rat; conditions: for O_REAR (rears during observation period), least squares means (95% confidence interval): 80 mg/kg/day
# Method in brief: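 Male Sprague-Dawley rats (200–250 g) were housed 2 per cage on a reverse light cycle and fasted 12 h before dosing. They received vehicle or 80 mg/kg (20 mg/mL suspension) by oral gavage daily for 14 days, then 7 drug-free days; n=10, 8 at day 21. FOB ran at baseline (day −3/−4) and days 3, 7, 14 and 21. It covered quantal/categorical endpoints (Mantel-Haenszel chi-square, 2 blocks) and continuous endpoints (weight, temperature, rotarod, grip, foot splay) as mixed-model least-squares means.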
# [7] = test system: adult Sprague Dawley male rats; experiment: Repeated dose study; type: in vivo, rat; conditions: 80 mg/kg/day for 14 days; days 4, 8, 14, 21
# [8] = test system: adult Sprague Dawley male rats; experiment: Repeated dose study; type: in vivo, rat; conditions: 80 mg/kg/day over 14 days
# [9] = Solubility for intravenous administration; type: physicochemical; conditions: at concentrations required for IV administration of the test dose
# mouse models of colitis = conditions: cited from earlier work
# [10] = Day 2 after single oral 500 mg/kg
# [11] = Day 4 after single oral 500 mg/kg
# [12] = Day 8 after single oral 500 mg/kg
# [13] = Day 14 after single oral 500 mg/kg
smiles,measurement,setting,value
CC1=CC(=O)CC(C)(C)[C@@]1(O)/C=C/C(C)=C\C(=O)O [Abscisic acid],LANCL2 binding,"LANCL2; leads to elevation of intracellular cAMP, activation of PKA",binds to LANCL2
"O=C(c1cccc(-c2nc3ccccc3[nH]2)n1)N1CCN(C(=O)c2cccc(-c3nc4ccccc4[nH]3)n2)CC1 [BT-11, piperazine-1,4-diylbis((6-(1H-benzo[d]imidazo-2-y)pyridin-2-yl)methanone)]",weight difference vs control,[1]; 14 days after single 500 mg/kg bolus dose,< 4%
same,"hind grip strength, least squares mean","[1]; day 1 after single oral 500 mg/kg, control 0.46, p=0.0272",0.40
same,"weight, least squares mean","[1]; day 14 after single oral 500 mg/kg, control 264.46, p=0.0006",254.71
same,"FOB quantal endpoints, treated vs control",[1]; single oral 500 mg/kg,no differences
same,behavioral evidence of detrimental effects,"[1]; single oral 500 mg/kg, 2 weeks observation",No obvious behavioral evidence of detrimental effects
same,"FOB categorical endpoints, treated vs control","[1]; single oral 500 mg/kg, time points beyond baseline",did not differ
same,tolerability,[1]; single oral bolus of 500 mg/kg,well-tolerated
same,"tBILI, mean plasma",[2]; [10],0.20^a mg/dL
same,"ALT, mean plasma",[2]; [10],126^a IU/L
same,"AST, mean plasma",[2]; [10],269^a IU/L
same,"ALP, mean plasma",[2]; [10],376^a IU/L
same,"tBILI, mean plasma",[2]; [11],0.23^a mg/dL
same,"ALT, mean plasma",[2]; [11],52^a IU/L
same,"AST, mean plasma",[2]; [11],106^a IU/L
same,"ALP, mean plasma",[2]; [11],294^a IU/L
same,"tBILI, mean plasma",[2]; [12],0.13 ^a mg/dL
same,"ALT, mean plasma",[2]; [12],53^a IU/L
same,"AST, mean plasma",[2]; [12],80^a IU/L
same,"ALP, mean plasma",[2]; [12],288 ^a IU/L
same,"tBILI, mean plasma",[2]; [13],0.10^a mg/dL
same,"ALT, mean plasma",[2]; [13],41^a IU/L
same,"AST, mean plasma",[2]; [13],67^a IU/L
same,"ALP, mean plasma",[2]; [13],265^a IU/L
same,"histopathologic comparison, vehicle control vs BT-11-exposed",[3],No significant differences
same,time to steady state (97% level) after repeated dosing,"[4]; 5 × T ½, assuming single-compartment, dose-independent pharmacokinetics",approximately 15 hr
same,Geometric mean of plasma concentration (95% lower and upper confidence limits),[4]; 0.5 hr after 80 mg/kg oral,14.60 (2.94; 72.53) ng/ml
same,"Plasma concentration, Median (minimum; maximum)",[4]; 0.5 hr after 80 mg/kg oral,12.18 (8.55; 29.89) ng/ml
same,Geometric mean of plasma concentration (95% lower and upper confidence limits),[4]; 1 hr after 80 mg/kg oral,23.99 (4.66; 123.40) ng/ml
same,"Plasma concentration, Median (minimum; maximum)",[4]; 1 hr after 80 mg/kg oral,20.95 (13.42; 49.11) ng/ml
same,Geometric mean of plasma concentration (95% lower and upper confidence limits),[4]; 2 hr after 80 mg/kg oral,19.65 (4.28; 90.23) ng/ml
same,"Plasma concentration, Median (minimum; maximum)",[4]; 2 hr after 80 mg/kg oral,16.88 (11.65; 38.62) ng/ml
same,Geometric mean of plasma concentration (95% lower and upper confidence limits),[4]; 4 hr after 80 mg/kg oral,8.24 (1.89; 35.94) ng/ml
same,"Plasma concentration, Median (minimum; maximum)",[4]; 4 hr after 80 mg/kg oral,11.07 (4.16; 12.14) ng/ml
same,Geometric mean of plasma concentration (95% lower and upper confidence limits),[4]; 8 hr after 80 mg/kg oral,5.24 (2.16; 12.73) ng/ml
same,"Plasma concentration, Median (minimum; maximum)",[4]; 8 hr after 80 mg/kg oral,4.33 (4.20; 7.91) ng/ml
same,Geometric mean of plasma concentration (95% lower and upper confidence limits),[4]; 12 hr after 80 mg/kg oral,1.84 (1.39; 2.45) ng/ml
same,"Plasma concentration, Median (minimum; maximum)",[4]; 12 hr after 80 mg/kg oral,1.83 (1.65; 2.07) ng/ml
same,Geometric mean of plasma concentration (95% lower and upper confidence limits),[4]; 16 hr after 80 mg/kg oral,2.31 (0.12; 44.19) ng/ml
same,"Plasma concentration, Median (minimum; maximum)",[4]; 16 hr after 80 mg/kg oral,1.40 (0.99; 8.98) ng/ml
same,Geometric mean of plasma concentration (95% lower and upper confidence limits),[4]; 20 hr after 80 mg/kg oral,1.06 (0.29; 3.90) ng/ml
same,"Plasma concentration, Median (minimum; maximum)",[4]; 20 hr after 80 mg/kg oral,1.39 (0.58; 1.49) ng/ml
same,Geometric mean of plasma concentration (95% lower and upper confidence limits),[4]; 24 hr after 80 mg/kg oral,0.95 (0.04; 21.25) ng/ml
same,"Plasma concentration, Median (minimum; maximum)",[4]; 24 hr after 80 mg/kg oral,1.01 (0.26; 3.22) ng/ml
same,Geometric mean of plasma concentration (95% lower and upper confidence limits),[4]; 48 hr after 80 mg/kg oral,1.57 (0.47; 5.31) ng/ml
same,"Plasma concentration, Median (minimum; maximum)",[4]; 48 hr after 80 mg/kg oral,1.90 (0.90; 2.27) ng/ml
same,Cmax (maximal concentration),"[4]; single 80 mg/kg oral, estimated from graph of median plasma concentrations",21 ng/mL
same,Half-life (T ½),"[4]; single 80 mg/kg oral, median values 0.5-8 hr, 80 mg/kg",3 h
same,"blood concentration, individual samples",[5]; 2 hr after 500 mg/kg oral,32 ng/mL and 3.1 ng/mL and 13 ng/mL
same,"blood concentration, individual samples",[5]; 4 hr after 500 mg/kg oral,17 ng/mL and 15 ng/mL and 6.7 ng/mL
same,"blood concentration, individual samples",[5]; 22 hr after 500 mg/kg oral,3.0 ng/mL and 9.6 ng/mL and 3.3 ng/mL
same,"FOB quantal endpoints, treated vs control",[6]; 80 mg/kg/day oral for 14 days,No quantal differences
same,behavioral evidence of detrimental effects,"[6]; 80 mg/kg/day oral, 2 weeks of treatment and 1 week post-dosing",No behavioral evidence of detrimental effects
same,"weight and hind grip, treated vs control","[6]; 14 daily oral doses of 80 mg/kg, to day 21",no significant differences
same,"O_REAR (rears during observation period), least squares means (95% confidence interval)","[6]; Study day 3, control 29.17, P=0.4916",27.23 (13.90-40.57)
same,"O_REAR (rears during observation period), least squares means (95% confidence interval)","[6]; Study day 7, control 27.97, P=0.1985",24.33 (11.00-37.67)
same,"O_REAR (rears during observation period), least squares means (95% confidence interval)","[6]; Study day 14, control 30.27, P=0.0273",23.93 (10.60-37.27)
same,tolerability,"[6]; oral, 14 days at 80 mg/kg (cumulative dose 1,120 mg/kg)",well-tolerated
same,"clinical pathological examination of blood samples, control vs test",[7],did not reveal any clinical or statistical differences
same,histopathologic evidence of toxic injury,[8],no histopathologic evidence of toxic injury
same,solubility,[9],too insoluble to administer by the intravenous route; also recorded: relatively insoluble; also recorded: insufficiently soluble to be given IV
same,inflammatory F4/80+ CD11b+ macrophages and effector Th1 cells in the gut mucosa,mouse models of colitis; 3 mouse models of colitis,decreased numbers
same,lowest dose with therapeutic efficacy,mouse models of colitis; 3 validated mouse models of colitis,8 mg/kg/day
same,Th1 cells and Th17 cells in the spleen and MLN,mouse models of colitis; mouse colitis,decreased the levels
same,colonic expression of IL-10 and LANCL2,"mouse models of colitis; oral, dose-dependent",up-regulated
same,colonic expression of TNFα,"mouse models of colitis; oral, dose-dependent",down-regulated
same,reduction in gut inflammation,"mouse models of colitis; oral, mice, 3 mouse models of colitis/IBD",90%
same,lowest (minimal) efficacious dose,"mouse models of colitis; oral, mice",8 mg/kg
same,reduction of colonic lesions,"mouse models of colitis; oral, mice, doses 80 mg/kg and as low as 8 mg/kg",4 X
same,LANCL2 binding,LANCL2,binds LANCL2
"O=C(Nc1cccc(-c2nc3ccccc3[nH]2)c1)c1ccc(C(=O)Nc2cccc(-c3nc4ccccc4[nH]3)c2)cc1 [CID247228, N^1,N^4-bis(3-(1H-benzo[d]imidazo-2-yl)phenyl)terephthalamide, reference compound]",anti-inflammatory activity in mice with colitis,mouse models of colitis; oral,potent oral anti-inflammatory therapeutic
same,LANCL2 binding,LANCL2,ligand of LANCL2
